From PubChem
The list is not random: actives were taken first. Their share in the collection is about 1.7%.
PREPL inh = inhibitors of human prolyl oligopeptidase-like enzyme PREPL; recombinant PREPL, fluorescence polarization activity-based probe; inhibition, % at 5.96 µM; 0.68% of 320,000 active; Q4J6C6;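 further: 0% = enzyme with DMSO and 100% = wells lacking enzyme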
Apaf1 inhib = blocks human Apaf-1 apoptosome activity; reconstituted apoptosome caspase-3 activity, DEVD-Rh110 fluorescence; 0.71% of 330,000 active; inhibition, % at 20 µM; AID 489030; O14727; active means inhibition of at least 40% at 20 µM;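 further: plate controls were DMSO wells for no effect and DEVD-CHO caspase inhibitor wells for full effect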
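Medium: Hepes buffer, pH 7.5 / System: biochemical Apaf-1 apoptosome reconstitution / Measured by: Rh110 fluorescence, excitation 480 nm, emission 540 nm / Times: compound with Apaf-1, dATP, procaspase-3 30 min, then 50 min reaction, room temperature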
EBNA-1 inh = blocks EBNA-1 binding to DNA | inhibition, % at 14.8 µM | EBNA-1 DNA binding, fluorescence polarization | 0.34% of 300,000 active; in the data active means inhibition above about 28%
UBC13 inh = blocks human UBC13 polyubiquitin chain formation; P61088; TR-FRET; inhibition, % at 20 µM; 0.47% of 330,000 active; AID 485273; in the data active means inhibition above about 45%, passing the limit was not always enough
ZTA counter = counter-screen for EBNA-1 inhibitors: inhibitors of Epstein-Barr virus ZTA. P03206. ZTA-DNA binding, fluorescence polarization. inhibition, % at 11 µM. 0.15% of 320,000 active. AID 2234; in the data active means inhibition above about 33%
PREPL inh cf = confirmation of human PREPL enzyme inhibitors. recombinant PREPL, fluorescence polarization activity probe. AID 2803. inhibition, % at 5.96 µM. 67% of 2,000 active. shares compounds with PREPL inh;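 further: 0% = protein with DMSO and 100% = wells lacking protein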
Casp3 counter = inhibits human caspase-3 in UBC13 counter-screen; shares compounds with UBC13 inh; Recombinant caspase-3, Caspase-Glo 3/7 luminescence, 60 min; inhibition, % at 20 µM; 4% of 1,400 active; AID 488856;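 active means mean inhibition across replicates above about 26%, limit read from the data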;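 further: plate controls were DMSO with caspase-3 for no effect and DMSO wells lacking enzyme for full effect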
UBC13 conf = confirmation of human UBC13 polyubiquitin inhibitors | shares compounds with UBC13 inh | inhibition, % at 10 µM | AID 488859 | UBC13 polyubiquitination, TR-FRET, biochemical | 68% of 1,400 active; in the data active means inhibition above about 45%
* hit, by the source's call. Unless noted, no stated cut-off is given here; in the data, active means inhibition above about 43%; inactive means the rest.

CC(=O)Nc1ccc(OCC(O)CN2CCN(c3cc(Cl)ccc3C)CC2)cc1 (stereo not given) was read as PREPL inh 9, Apaf1 inhib -2, EBNA-1 inh -4, UBC13 inh 9 and ZTA counter -14.
Screening O=C1c2ccccc2C(=O)N1CC1=NCCc2ccccc21 returned PREPL inh -2, Apaf1 inhib 17, EBNA-1 inh -2, UBC13 inh 8 and ZTA counter -6.
Screening O=C(c1ccccc1)N1CCN(S(=O)(=O)N2CCOCC2)CC1 returned PREPL inh -2, Apaf1 inhib -11, EBNA-1 inh 7, UBC13 inh 3 and ZTA counter 2.
Screening COc1ccc2sc(-c3ccc(N(C)C)cc3)c(C#CC(C)(C)O)c2c1 returned PREPL inh 13, Apaf1 inhib 4, UBC13 inh 18 and ZTA counter 3.
O=C(C[n+]1ccc(CCSc2ccc(F)cc2)cc1)c1ccccc1 was read as PREPL inh 53*, Apaf1 inhib -2, EBNA-1 inh 12, UBC13 inh 72*, ZTA counter 1, PREPL inh cf 44*, Casp3 counter 0 and UBC13 conf 124*.
Screening Cc1ccccc1NC(=O)C(C#N)Cc1cccnc1 (stereo not given) returned PREPL inh 70*, Apaf1 inhib -15, EBNA-1 inh 4, UBC13 inh 4, ZTA counter -6 and PREPL inh cf 1.
For CSc1nc(N2CCCC2)c2c(c1C#N)CC(C)(C)OC2 the results were PREPL inh 8, Apaf1 inhib 32, EBNA-1 inh -5, UBC13 inh 34 and ZTA counter -5.
`O=C(O)c1ccccc1S(=O)CCO` (stereo not given) gave PREPL inh 2, Apaf1 inhib 4, EBNA-1 inh 1, UBC13 inh -7 and ZTA counter -6.
`O=C(COc1ccccc1[N+](=O)[O-])N/N=C/c1cccc(OC(=O)c2ccc3c(c2)OCO3)c1` gave PREPL inh 47*, Apaf1 inhib -3, EBNA-1 inh 9, UBC13 inh -3, ZTA counter 20 and PREPL inh cf 20.
Cc1noc(C)c1S(=O)(=O)N(C)C[C@H]1Oc2c(NC(=O)Nc3ccc(C(F)(F)F)cc3)cccc2C(=O)N([C@H](C)CO)C[C@@H]1C was read as PREPL inh 52*, Apaf1 inhib 1, UBC13 inh 21 and PREPL inh cf 59*.
`COc1cc(-c2nc3cc(C)ccn3c2NC2CCCCC2)ccc1-c1ccc(C(C)=O)cc1` gave PREPL inh 10, Apaf1 inhib 16, EBNA-1 inh 1, UBC13 inh -31 and ZTA counter 2.
Cc1ccc(Cc2c(C)nc3nc(SCC(=O)NCCCN4CCCCCC4)nn3c2C)cc1 was read as PREPL inh 53*, Apaf1 inhib 38, EBNA-1 inh -9, UBC13 inh 103*, ZTA counter -14, PREPL inh cf 42, Casp3 counter 8 and UBC13 conf 101*.
For CCC(CO)Oc1cc(NCc2ccccc2F)c2ncn(C(C)C)c2c1 (stereo not given) the results were PREPL inh 35, Apaf1 inhib 14, UBC13 inh -5 and ZTA counter -2.
`CCC(CO)Oc1cc(NCc2ccccc2C(F)(F)F)c2ncn(C(C)C)c2c1` (stereo not given) gave PREPL inh 48*, Apaf1 inhib 37, UBC13 inh 7 and PREPL inh cf 20.
CCOCCCNc1nc2c(-c3ccccc3)nnn2c2ccccc12 was read as PREPL inh 2, Apaf1 inhib 9, EBNA-1 inh -4, UBC13 inh 32 and ZTA counter 4.
Screening N#C/C(=C\C1CC2C=CC1C2)c1nc2ccccc2[nH]1 (stereo not given) returned PREPL inh 48*, Apaf1 inhib 9, EBNA-1 inh 7, UBC13 inh 7, ZTA counter -12 and PREPL inh cf 9.
Cc1ccc(-n2c(C)cc(=O)cc2C)c(C)c1 was read as PREPL inh 37, Apaf1 inhib 3, EBNA-1 inh 0, UBC13 inh -1 and ZTA counter -6.
Screening CSc1ccc(CCNC(=O)c2ccc(CS(=O)Cc3ccc(Cl)cc3)o2)cc1 (stereo not given) returned PREPL inh 12, Apaf1 inhib 14, EBNA-1 inh -8, UBC13 inh 4 and ZTA counter -5.
